Source: PubChem BioAssay
Sampled rows, rich in hits. Any-hit rate of the full collection: about 1.4%.
HTR5A inv ag: HTR5A inverse agonism, opioid heterodimer counter-screen | P47898 | HTR5A cell line, luminescence | inhibition, % at 9.3 µM | 340,000 compounds, 0.083% hits | AID 504634; in the data active means inhibition mostly above about 23%, no sharp cut-off; inactive means mostly below about 18%;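 further: 0% = cells with DMSO and 100% = no-cell wells with DMSO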
Arrestin-AP2 inh: blocks beta-arrestin peptide binding to AP2 adaptin; FITC-arrestin peptide / GST-AP2 beads, flow cytometry; AP2 beta2 appendage carries R879A mutation; 340,000 compounds, 0.31% hits; inhibition, % at 10 µM;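 active means inhibition above a set limit, near 3 SD of compounds lacking own fluorescence, cut at about 54% in these data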;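 further: plate controls were DMSO wells for no effect and 5 µM unlabelled arrestin peptide for full effect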
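Measured by: flow cytometry, FL1 (488/535 nm); Material: AP2 appendage R879A on GSH beads; Evaluation: percent response; Timing: pre-incubation 12 min, peptide binding 1 h, room temperature; Also added: 50 nM FITC-arrestin peptide; Medium: PBS with 0.05% Tween 20 and 0.1% BSA.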
DAGLB inhibitor: blocks human DAGLB lipase activity | Q8NCG7 | HEK293T DAGLB membrane lysate, EnzChek fluorogenic substrate | inhibition, % at 5.17 µM | 340,000 compounds, 0.059% hits; in the data active means inhibition above about 34%;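 further: 0% = enzyme with vehicle and 100% = wells lacking enzyme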
MOR-DOR inv ag: inverse agonist of human OPRM1-OPRD1 heterodimerization; AID 504357; P35372+P41143; 340,000 compounds, 0.21% hits; cell-based MOR-DOR heterodimer luminescence, inverse agonism; inhibition, % at 9.3 µM; in the data active means inhibition above about 22%, passing the limit was not always enough;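 further: 0% = cells with DMSO and 100% = wells without cells with DMSO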
Target sequence (P35372 whole entry, looked up): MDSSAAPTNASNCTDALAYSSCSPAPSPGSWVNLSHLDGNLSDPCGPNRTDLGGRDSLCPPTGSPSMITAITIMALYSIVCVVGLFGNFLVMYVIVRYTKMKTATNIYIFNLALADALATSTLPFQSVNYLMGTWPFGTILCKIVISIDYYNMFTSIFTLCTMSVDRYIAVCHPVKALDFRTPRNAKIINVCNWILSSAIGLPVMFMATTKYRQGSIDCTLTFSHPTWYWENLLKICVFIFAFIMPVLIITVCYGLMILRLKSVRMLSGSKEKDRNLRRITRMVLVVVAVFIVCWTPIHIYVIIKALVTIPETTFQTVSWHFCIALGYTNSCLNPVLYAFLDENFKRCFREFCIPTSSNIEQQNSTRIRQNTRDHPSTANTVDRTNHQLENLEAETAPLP
Target sequence (P41143 whole entry, looked up): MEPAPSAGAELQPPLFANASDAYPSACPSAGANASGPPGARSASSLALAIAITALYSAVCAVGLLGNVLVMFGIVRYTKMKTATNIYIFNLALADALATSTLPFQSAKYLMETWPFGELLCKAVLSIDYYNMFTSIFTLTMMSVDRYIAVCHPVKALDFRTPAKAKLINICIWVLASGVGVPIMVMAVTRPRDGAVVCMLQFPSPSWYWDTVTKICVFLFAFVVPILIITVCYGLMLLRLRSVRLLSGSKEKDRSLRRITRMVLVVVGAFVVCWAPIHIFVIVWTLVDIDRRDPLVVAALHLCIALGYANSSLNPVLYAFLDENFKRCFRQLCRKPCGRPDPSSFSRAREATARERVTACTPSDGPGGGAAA
HTR5A ag ctr: activates human HTR5A in OPRM1-OPRD1 agonist counter-screen; HTR5A agonist assay, luminescence, cell-based; activation, % at 9.3 µM; 340,000 compounds, 0.61% hits; P47898; in the data active means activation mostly above about 9.5%, no sharp cut-off; inactive means mostly below about 7.6%;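 further: 0% = cells with vehicle only and 100% = reference agonist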
OPRM1-OPRD1 ag: OPRM1-OPRD1 heterodimerization agonism. P35372+P41143. cells, luminescence. activation, % at 9.3 µM. 340,000 compounds, 0.3% hits. AID 504326; in the data active means activation above about 18%;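 further: 0% = vehicle-treated cells and 100% = reference agonist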
* = called active by the depositor; i = inactive; / = no result shown.

SMILES	HTR5A inv ag	Arrestin-AP2 inh	DAGLB inhibitor	MOR-DOR inv ag	HTR5A ag ctr	OPRM1-OPRD1 ag
O=C1C(F)=CC(COC(c2ccccc2)(c2ccccc2)c2ccccc2)OC1n1cc(F)c(=O)[nH]c1=O (stereo unspecified)	-16	-7	10	-41	4	9
CCN1C(=O)/C(=C/N2CCc3ccccc32)SC1=S	-5	70*	-2	8	2	-1
CC(C)c1cc(NC(=O)c2ccccc2)cc(C(C)C)c1O	-1	3	-3	22	2	-5
CS(=O)(=O)NCCSc1cc(C(F)(F)F)nc2ccccc12	2	30	-4	21	12*	-4
Cc1cc(C)n(C(=O)/C(C#N)=N/Nc2cc(Cl)cc(Cl)c2)n1	9	16	-2	-30	10*	6
C[C@H](NC(=O)c1ncn2c1C(=O)N[C@@H](C)C2)C(=O)OC(C)(C)C	/	/	-3	/	/	/
CN(C)CCNC(=O)c1cc2c(s1)-c1ccc(Cl)cc1SC2	-202	4	3	-213	51*	38*
Cc1cccc(NC(=S)N2CCCCCC2)c1C	-8	-10	4	5	2	-1
O=C(O)COc1ccccc1/C=C1\C(=O)Nc2ccc(Br)cc21	2	3	4	8	-1	-2
CC1CC(C)CN(C(=O)COC(=O)c2ccc(Cl)nc2)C1 (stereo unspecified)	-2	52	1	2	1	0
Cc1cc(C)c(C)c(S(=O)(=O)N2CCN(C(=O)CNC(=O)c3ccco3)CC2)c1C	0	14	-4	-4	14*	1
CNC(=S)NNc1nncc2ccccc12	-30	15	-1	11	12*	-2
CC1CN(N=Cc2ccc([N+](=O)[O-])o2)C(=N)O1 (stereo unspecified)	-32	-10	-1	-11	8.2*	2
COc1ccc(/C=N\NC(=O)c2ccc(Cn3cc(Br)c([N+](=O)[O-])n3)o2)c(OC)c1C	-25	11	-1	3	11*	-1
CCC(CC)C(=O)c1c[nH]c(C(=O)NCc2ccccn2)c1	-23	-8	2	-5	9.1*	1
COc1ccc(C(C(=O)NC2CCCCC2)N(C(=O)CCl)c2ccc(OC)cc2)cc1 (stereo unspecified)	-112	-2	3	-349	50*	65*
COC(=O)C1=C(C)NC(=O)/C1=C\c1ccco1	-33	-2	2	8	11*	-2
Cc1csc(SCC(=O)N(C)c2c(N)n(Cc3ccccc3)c(=O)[nH]c2=O)n1	-32	26	0	10	12*	-2
O=[n+]1cc(-c2ccccc2)n([O-])c2c1CCCCC2	-41	-7	-1	-1	11*	0
C[C@H]1CN([C@@H](C)CO)C(=O)CCCn2nncc2CO[C@H]1CN(C)C(=O)Cc1ccccc1	/	/	-6	/	/	/
C=CCNC(=S)N1CCN(S(=O)(=O)c2ccc(C)cc2)CC1	-11	10	2	4	12*	-1
CS(=O)(=O)N1CCC(Oc2cccc(C(=O)NCCCC3CCCC3)c2)CC1	4	61*	1	2	-2	0
CCCCc1c(C)nn(-c2nnc3c4ccccc4n(C)c3n2)c1C	-42	2	2	-45	12*	8
O=C(COC(=O)C12CC3CC(CC(O)(C3)C1)C2)Nc1ccc(Cl)c(S(=O)(=O)N2CCOCC2)c1	-2	-2	-1	10	1	-2
Cc1cc(=O)[nH]c(SCC(=O)Nc2ccc(Br)cn2)n1	-35	10	1	-11	13*	2
SMILES	HTR5A inv ag	Arrestin-AP2 inh	DAGLB inhibitor	MOR-DOR inv ag	HTR5A ag ctr	OPRM1-OPRD1 ag
COc1ccccc1N1CCN(C(c2cccs2)C(C)NC(=O)c2cccnc2)CC1 (stereo unspecified)	-13	1	3	-11	4	2
COc1ccccc1CN1CC(C(=O)NCCCCc2ccccn2)CCC1=O (stereo unspecified)	/	/	-1	/	/	/
COc1ccc(N=Nc2nc(-c3ccccc3)c(-c3ccccc3)[nH]2)cc1	-18	/	25	1	-3	0
O=C(c1ccccc1F)N1C(=O)c2cccc3cccc1c23	-38	-4	-4	-13	12*	2
Cc1ccc2c(c1)c1c3n2CCCNC3CCC1 (stereo unspecified)	10	-5	2	-15	10*	3
CC(=O)Nc1nc2n(n1)C(c1ccccc1)C=C(c1ccccc1)N2 (stereo unspecified)	32*	7	-7	17	-12	-3
CC(Sc1nc(C(F)(F)F)nc2ccccc12)C(=O)NC1CCCC1 (stereo unspecified)	-8	-9	1	17	3	-3
CN(C)C(=O)c1cccc(COc2ccc(N3C(N)=NC(N)=NC3(C)C)cc2Cl)c1	/	/	-5	/	/	/
O=C(CCl)N=c1sccn1Cc1ccccc1Cl	-252	-1	-1	-330	85*	66*
Cc1cc(-c2nn(-c3ccccc3F)cc2CNCCc2cnc[nH]2)c(C)s1	-9	-5	-1	i	-3	144*
O=C(c1cc2ccccc2o1)N1CCN(Cc2ccc3c(c2)OCO3)CC1	-11	6	-10	9	11*	-3
O=C(NNC(=O)c1ccc(S(=O)(=O)N2CCOCC2)cc1)c1ccccc1	0	-1	-1	-11	0	1
Nc1ccn([C@@H]2O[C@H](CNCC3=CCOc4ccc(O)cc43)[C@@H](O)[C@H]2O)c(=O)n1	/	/	-4	/	/	/
CCCCOC(=O)Nc1ccc(N2CCOCC2)cc1	-12	7	1	-2	4	0
O=P(O)(CCc1ccccc1)C(O)c1ccccc1 (stereo unspecified)	-7	10	-3	12	3	-3
CC(=O)N1N=C(c2ccccc2)CC1c1cccc([N+](=O)[O-])c1 (stereo unspecified)	11	1	2	23	-3	-5
N#CC(C#N)=C1C=CC=CN1/C(=C\c1ccco1)C(=O)c1ccc(Br)cc1	-4	-7	1	29*	-2	-5
CN(C)S(=O)(=O)c1ccc(C(=O)N2CCN=C2SCc2ccccc2)cc1	-31	15	1	0	13*	0
Fc1ccc(-[n+]2nc(Nc3ccccc3)sc2-c2c(Cl)cccc2Cl)cc1	-9	2	15	-6	0	1
COc1cccc2cc(-c3nc(-c4cccs4)cs3)c(=O)oc12	-6	99*	-12	-5	2	1
O=C(NCC(=O)N1CCN(C(c2ccccc2)c2ccccc2)CC1)c1ccccc1Br	/	/	-5	/	/	/
